Test results taken from ChEMBL document CHEMBL1155257, “Proteochemometrics mapping of the interaction space for retroviral proteases and their substrates” (Bioorg Med Chem, 2009).
Non-standard residues stand in square brackets, D forms with d. Residues, ends and D or L forms follow the SMILES beside them. Groups on a side chain read outwards from the residue. ξ: configuration not given here. *: point of attachment. Phe(4-Br) = N[C@@H](Cc1ccc(Br)cc1)C(=O)O; Phe(4-Cl) = N[C@@H](Cc1ccc(Cl)cc1)C(=O)O; Phe(4-NH2) = Nc1ccc(C[C@H](N)C(=O)O)cc1; 2Nal = N[C@@H](Cc1ccc2ccccc2c1)C(=O)O; hArg = N=C(N)NCCCC[C@H](N)C(=O)O; hPhe = N[C@@H](CCc1ccccc1)C(=O)O; Cha = N[C@@H](CC1CCCCC1)C(=O)O; Phg = N[C@H](C(=O)O)c1ccccc1; Nle = CCCC[C@H](N)C(=O)O; Dab = NCC[C@H](N)C(=O)O; Nva = CCC[C@H](N)C(=O)O; Dap = NC[C@H](N)C(=O)O; ξDab = NCCC(N)C(=O)O; ξDap = NCC(N)C(=O)O; Bn = c1ccc(C*)cc1

Tests used:
[1] = Inhibition of HIV1 HXB2 protease 184V mutant; parameters: species or system Human immunodeficiency virus 1
Outline: (§1)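 Mutant HIV-1 HXB2 protease clones (I84V, L90M, or I84V+L90M), 70 ng per 100 µL reaction. Buffer: 0.1 M acetic acid, 1.1 M NaCl, pH 5.0. Enzyme preincubated 10 min at 37 °C with hexapeptide (11 twofold dilutions from 100 µM). Substrate (2.25 µg) then added and reacted 30 min at 37 °C. Fluorescence read every 60 s (ex 355/em 490 nm) against a no-inhibitor control.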

[2] = molecular target: T1, Human immunodeficiency virus type 1 protease (Human immunodeficiency virus 1, UniProt Q72874, L90M); assay: Inhibition of HIV1 HXB2 protease L90M mutant; outline: as §1
Protease [3] = molecular target: T2, Protease (Human immunodeficiency virus 1, UniProt Q9YQ12); assay: Inhibition of wild type HIV1 HXB2 protease
Outline: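 HXB2 HIV-1 protease clone (35 ng per 100 µL) in 0.1 M acetic acid, 1.1 M NaCl, pH 5.0. Hexapeptide was preincubated with enzyme for 10 min at 37 °C. Substrate (2.25 µg) was then added and fluorescence (ex 355/em 490 nm) read over 30 min at 37 °C. Eleven twofold dilutions from 100 µM; 1 mM stocks in DMSO/water 1:2. Protease-plus-substrate control without inhibitor.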

[4] = Inhibition of HIV1 HXB2 protease […], L90M mutant; parameters: species or system Human immunodeficiency virus 1; outline: as §1
[5] = Inhibition of HIV1 HXB2 protease […], L90M mutant at 100 uM; parameters: species or system Human immunodeficiency virus 1; outline: as §1
Protease [6] = molecular target: T2, Protease; assay: Inhibition of wild type HIV1 HXB2 protease at 100 uM
[7] = molecular target: T1, Human immunodeficiency virus type 1 protease; assay: Inhibition of HIV1 HXB2 protease L90M mutant at 100 uM; outline: as §1
[8] = Inhibition of HIV1 HXB2 protease […] mutant at 100 uM; parameters: species or system Human immunodeficiency virus 1; outline: as §1

T2 sequence (Q9YQ12 whole entry): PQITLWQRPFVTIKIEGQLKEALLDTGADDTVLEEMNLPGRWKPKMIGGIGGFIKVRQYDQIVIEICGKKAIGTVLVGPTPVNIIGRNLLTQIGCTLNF

## CCC[C@H](NC(=O)[C@H](Cc1ccc2ccccc2c1)NC(=O)[C@H](CCC(=O)O)NC(=O)C(N)CNC(=O)[C@H](CC1CCCCC1)NC(=O)[C@@H](N)Cc1ccc2ccccc2c1)C(=O)O (stereo not given in full) (H-[ξDap]([Cha-2Nal])E[2Nal][Nva]-OH)
[1]
  Ki: 20.7 µM
[2]
  Ki: 9.7 µM
Protease [3]
  Ki: 12 µM
[4]
  Ki: 20.8 µM

## CCC[C@H](NC(=O)[C@H](Cc1ccc(O)cc1)NC(=O)[C@H](CCCCNC(=N)N)NC(=O)[C@H](CCSC)NC(=O)[C@@H](NC(=O)[C@@H](N)Cc1ccc2ccccc2c1)C(C)C)C(=O)O (H-[2Nal]VM[hArg]Y[Nva]-OH)
[1]
  Ki: 19.9 µM
[2]
  Ki: 6.9 µM
Protease [3]
  Ki: 5.4 µM
[4]
  Ki: 7.5 µM

## CC(=O)N[C@@H](CC(=O)O)C(=O)NCC(=O)NCC(=O)N[C@@H](C)C(=O)N[C@@H](CC(C)C)C(=O)N[C@@H](CO)C(=O)O (Ac-DGGALS-OH)
[5]
  Ki: Not Active
Protease [6]
  Ki: Not Active
[7]
  Ki: Not Active
[8]
  Ki: Not Active

## CC(=O)N[C@@H](C)C(=O)N[C@@H](Cc1cnc[nH]1)C(=O)N[C@@H](Cc1ccc(O)cc1)C(=O)N[C@@H](C)C(=O)N[C@H](C(=O)N[C@@H](Cc1cnc[nH]1)C(=O)O)[C@@H](C)O (Ac-AHYATH-OH)
[5]
  Ki: Not Active
Protease [6]
  Ki: Not Active
[7]
  Ki: Not Active
[8]
  Ki: Not Active

## CC(=O)N1CCC[C@H]1C(=O)N[C@@H](Cc1ccc(O)cc1)C(=O)N[C@@H](C)C(=O)NCC(=O)N[C@@H](C)C(=O)N[C@@H](CCC(N)=O)C(=O)O (Ac-PYAGAQ-OH)
[5]
  Ki: Not Active
Protease [6]
  Ki: Not Active
[7]
  Ki: Not Active
[8]
  Ki: Not Active

## CC(=O)N[C@@H](Cc1ccc(O)cc1)C(=O)N[C@@H](C)C(=O)N[C@H](C(=O)N1CCC[C@H]1C(=O)NCC(=O)N[C@H](C(=O)O)[C@H](C)O)[C@H](C)O
[5]
  Ki: Not Active
Protease [6]
  Ki: Not Active
[7]
  Ki: Not Active
[8]
  Ki: Not Active

## N=C(N)NCCC[C@H](NC(=O)C(N)CCNC(=O)[C@H](CC1CCCCC1)NC(=O)[C@@H](N)CCc1ccccc1)C(=O)N[C@@H](CCc1ccccc1)C(=O)N[C@@H](CC1CCCCC1)C(=O)O (stereo not given in full) (H-[ξDab]([Cha-hPhe])R[hPhe][Cha]-OH)
[5]
  Ki: Not Active
[2]
  Ki: 47.4 µM
Protease [3]
  Ki: 2 µM
[8]
  Ki: Not Active

## CC(=O)N[C@H](C(=O)N[C@@H](CC(N)=O)C(=O)N[C@H](C(=O)N[C@H](C(=O)N[C@@H](C)C(=O)N[C@@H](CC(=O)O)C(=O)O)[C@@H](C)O)[C@@H](C)O)[C@@H](C)O (Ac-TNTTAD-OH)
[5]
  Ki: Not Active
Protease [6]
  Ki: Not Active
[7]
  Ki: Not Active
[8]
  Ki: Not Active

## CC(=O)N[C@@H](CO)C(=O)N1CCC[C@H]1C(=O)N[C@@H](C)C(=O)N[C@H](C(=O)N[C@@H](CCC(=O)O)C(=O)N[C@@H](C)C(=O)O)[C@@H](C)O (Ac-SPATEA-OH)
[5]
  Ki: Not Active
Protease [6]
  Ki: Not Active
[7]
  Ki: Not Active
[8]
  Ki: Not Active

## CCC[C@H](NC(=O)[C@H](Cc1ccc2ccccc2c1)NC(=O)[C@H](CCCCNC(=N)N)NC(=O)[C@@H](N)CNC(=O)[C@H](CCC)NC(=O)[C@@H](N)CCc1ccccc1)C(=O)O (H-[Dap]([Nva-hPhe])[hArg][2Nal][Nva]-OH)
[1]
  Ki: 13.3 µM
[2]
  Ki: 23.6 µM
Protease [3]
  Ki: 5.2 µM
[4]
  Ki: 15.7 µM

## CC(=O)NCC(=O)N[C@H](C(=O)N[C@@H](C)C(=O)N[C@@H](Cc1ccc(O)cc1)C(=O)N[C@@H](CO)C(=O)N[C@@H](CS)C(=O)O)[C@@H](C)O (Ac-GTAYSC-OH)
[5]
  Ki: Not Active
Protease [6]
  Ki: Not Active
[7]
  Ki: Not Active
[8]
  Ki: Not Active

## CC(=O)N[C@@H](CO)C(=O)N[C@H](C(=O)N[C@@H](CCCNC(=N)N)C(=O)N[C@@H](CS)C(=O)N[C@@H](CO)C(=O)N[C@@H](Cc1c[nH]c2ccccc12)C(=O)O)C(C)C (Ac-SVRCSW-OH)
[5]
  Ki: Not Active
Protease [6]
  Ki: Not Active
[7]
  Ki: Not Active
[8]
  Ki: Not Active

## CC(C)C[C@H](NC(=O)[C@H](Cc1ccc(Br)cc1)NC(=O)[C@H](CCC(=O)O)NC(=O)C(N)CNC(=O)[C@H](CC1CCCCC1)NC(=O)[C@@H](N)Cc1ccc(Cl)cc1)C(=O)O (stereo partly drawn) (H-[ξDap]([Cha-Phe(4-Cl)])E[Phe(4-Br)]L-OH)
[1]
  Ki: 37.7 µM
[2]
  Ki: 15.7 µM
Protease [3]
  Ki: 5.5 µM
[4]
  Ki: 34.6 µM

## CC[C@H](C)[C@H](NC(=O)[C@H](Cc1cnc[nH]1)NC(=O)[C@H](C)NC(=O)[C@H](CO)NC(=O)[C@H](CCCNC(=N)N)NC(=O)[C@@H](NC(C)=O)C(C)C)C(=O)O (Ac-VRSAHI-OH)
[5]
  Ki: Not Active
Protease [6]
  Ki: Not Active
[7]
  Ki: Not Active
[8]
  Ki: Not Active

## CSCC[C@H](NC(=O)[C@H](CC1CCCCC1)NC(=O)[C@@H](N)Cc1ccc2ccccc2c1)C(=O)N[C@@H](CCC(=O)O)C(=O)N[C@H](C(=O)N[C@@H](CC1CCCCC1)C(=O)O)c1ccccc1 (H-[2Nal][Cha]ME[Phg][Cha]-OH)
[1]
  Ki: 3.9 µM
[2]
  Ki: 2.4 µM
Protease [3]
  Ki: 5.5 µM
[4]
  Ki: 2.7 µM

## NC(CCNC(=O)[C@H](CC1CCCCC1)NC(=O)[C@@H](N)Cc1ccc(Cl)cc1)C(=O)N[C@@H](CCC(=O)O)C(=O)N[C@@H](Cc1ccccc1)C(=O)N[C@@H](CC1CCCCC1)C(=O)O (stereo not given in full) (H-[ξDab]([Cha-Phe(4-Cl)])EF[Cha]-OH)
[5]
  Ki: Not Active
[2]
  Ki: 31.1 µM
Protease [3]
  Ki: 3.8 µM
[8]
  Ki: Not Active

## CC(C)C[C@H](NC(=O)[C@H](Cc1ccccc1)NC(=O)[C@H](CCCCNC(=N)N)NC(=O)[C@@H](N)CNC(=O)[C@H](CC1CCCCC1)NC(=O)[C@@H](N)CCc1ccccc1)C(=O)O (H-[Dap]([Cha-hPhe])[hArg]FL-OH)
[5]
  Ki: Not Active
[2]
  Ki: 26.5 µM
Protease [3]
  Ki: 4.6 µM
[8]
  Ki: Not Active

## CCCC[C@H](NC(=O)[C@H](Cc1ccc(OCc2ccccc2)cc1)NC(=O)[C@H](Cc1ccc(N)cc1)NC(=O)[C@H](CCCCN)NC(=O)[C@H](CC1CCCCC1)NC(=O)[C@@H](N)Cc1ccc2ccccc2c1)C(=O)O (H-[2Nal][Cha]K[Phe(4-NH2)]Y(Bn)[Nle]-OH)
[1]
  Ki: 31.6 µM
[2]
  Ki: 9.2 µM
Protease [3]
  Ki: 24.1 µM
[4]
  Ki: 56 µM

## CCCC[C@H](NC(=O)[C@@H](N)Cc1ccc2ccccc2c1)C(=O)NCC[C@H](N)C(=O)N[C@@H](CCC(=O)O)C(=O)N[C@@H](CCc1ccccc1)C(=O)N[C@@H](CCC)C(=O)O (H-[Dab]([Nle-2Nal])E[hPhe][Nva]-OH)
[5]
  Ki: Not Active
[2]
  Ki: 16.7 µM
Protease [3]
  Ki: 22 µM
[8]
  Ki: Not Active

## CC(=O)N[C@H](C(=O)N[C@@H](C)C(=O)N[C@@H](C)C(=O)NCC(=O)N[C@@H](CCCNC(=N)N)C(=O)N[C@H](C(=O)O)[C@@H](C)O)[C@@H](C)O (Ac-TAAGRT-OH)
[5]
  Ki: Not Active
Protease [6]
  Ki: Not Active
[7]
  Ki: Not Active
[8]
  Ki: Not Active
